Where two headings read alike, the source gives them in different places.
How the values were obtained:
adult S. mansoni [1] = assay: Viability of adult S. mansoni worms in vitro, microscopic viability score; type: cell-based, Schistosoma mansoni; details: for IC50: Table 1, adult worms after 72 h; for adult (%) 0.1 μM: Table 1, 0.1 μM; for adult (%) 0.1 μM / adult (%) 1 μM: effect on adult worms after 72 h; for adult (%) 1 μM: Table 1, 1 μM
Summary of the method: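 Adult worms were picked from the hepatic portal and mesenteric veins of mice infected 49 days earlier with 100 cercariae. They were washed in PBS pH 7.4 and held in RPMI 1640 with 5% heat-inactivated FCS and antibiotics at 37 °C, 5% CO2. Worms were exposed to test compound for 72 h, with medium plus 1% DMSO as control. Motility, viability and morphology were scored daily by microscopy at 80×. IC50 used a 3-fold dilution series starting at 1 μM and was computed from the scores.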

S. mansoni [2] = details: cited from earlier work
S. mansoni [3] = details: cited from earlier work; remark: listed apart in the source
S. mansoni [4] = assay: In vivo study in mice harboring a chronic S. mansoni infection; details: single oral dose 10 mg/kg
Summary of the method: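 Female NMRI mice (3 weeks old, ca. 20–22 g) were infected subcutaneously with about 100 S. mansoni cercariae. At day 49 post-infection (adult infection), groups of four received a single oral 10 mg/kg dose of test compound; untreated mice served as controls. Mice were euthanised with CO2 21 days after treatment. Worms were picked, sexed and counted, and worm burden reduction was calculated.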

S. mansoni NTS = details: read-out: IC50 against NTS; cited from earlier work
adult S. mansoni [5] = details: read-out: IC50 against adult S. mansoni; cited from earlier work

| SMILES | IC50 (adult S. mansoni [1]; Schistosoma mansoni, 72 h) [nM] | adult (%) 0.1 μM (adult S. mansoni [1]) [%] | adult (%) 1 μM (adult S. mansoni [1]) [%] | IC50 (adult S. mansoni [1]) [nM] | other results |
| --- | --- | --- | --- | --- | --- |
| C[C@@H]1C[C@H](O)[C@]2(O)O[C@@H]3C[C@@]4(C=O)[C@@H](CC[C@@H]5[C@@H]4CC[C@]4(C)[C@@H](C6=CC(=O)OC6)CC[C@]54O)C[C@H]3O[C@@H]2O1 [5a, Calotropin] | 371 | 22.9 | 97 |  |  |
| CC(=O)S[C@@H]1CC2=CC(=O)CC[C@]2(C)[C@H]2CC[C@@]3(C)[C@@H](CC[C@@]34CCC(=O)O4)[C@H]12 [spironolactone] |  |  |  |  | in vitro activity against S. mansoni (S. mansoni [2]): 7.2 µM; in vivo activity (S. mansoni [3]): moderate |
| C[C@@H]1C[C@@]2(N=CCS2)[C@]2(O)O[C@@H]3C[C@@]4(C=O)[C@@H](CC[C@@H]5[C@@H]4CC[C@]4(C)[C@@H](C6=CC(=O)OC6)CC[C@]54O)C[C@H]3O[C@@H]2O1 [5z, Uscharin] | 76 | 51 | 100 |  | mean number of worms, MV (S. mansoni [4]): 27.7 ± 6.5; mean number of worms, females (S. mansoni [4]): 13.0 ± 4.6; mean number of worms, liver, alive (S. mansoni [4]): 0.7 ± 1.1; mean number of worms, liver, dead (S. mansoni [4]): 0 ± 0; mean number of worms, males (S. mansoni [4]): 15.3 ± 3.2; mean number of worms, total (S. mansoni [4]): 28.3 ± 7.5; total WBR (worm burden reduction) (S. mansoni [4]; chronic infection): 0% |
| O=C(C1CCCCC1)N1CC(=O)N2CCc3ccccc3C2C1 (centres unmarked) [praziquantel] |  |  |  |  | IC50 (S. mansoni NTS): 2200 nM; IC50 (adult S. mansoni [5]): 100 nM |
| C[C@@H]1C[C@H](O)[C@]2(O)O[C@@H]3C[C@@]4(C)[C@@H](CC[C@@H]5[C@@H]4CC[C@]4(C)[C@@H](C6=CC(=O)OC6)CC[C@]54O)C[C@H]3O[C@@H]2O1 [5f, Gomphoside] |  | 24.4 | 94 | 196 |  |
| C[C@@H]1C[C@@]2(NCCS2)[C@]2(O)O[C@@H]3C[C@@]4(C=O)[C@@H](CC[C@@H]5[C@@H]4CC[C@]4(C)[C@@H](C6=CC(=O)OC6)CC[C@]54O)C[C@H]3O[C@@H]2O1 [5aa, Voruscharin] |  | 31.3 | 98 | 137 |  |
